Laboratory results as given in ChEMBL document CHEMBL4038330, “Discovery of Potent Orally Active Protease-Activated Receptor 1 (PAR1) Antagonists Based on Andrographolide” (J Med Chem, 2017).

Columns and labels:
[1] = tested on: ADP-stimulated platelet aggregation; assay: Toxicity in guinea pig assessed as inhibition of ADP-stimulated platelet aggregation at 30 mg/kg, po pretreated for 2 hrs followed by ADP stimulation measured after 5 mins; type: organism-based, Cavia porcellus; details: in vivo
[2] = Oral bioavailability in Wistar rat at 5 mg/kg measured up to 24 hrs post dose by HPLC-MS/MS analysis; type: ADME, organism-based; details: in vivo
In short: (§1)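 Male Wistar rats, n = 6 per group, given 1 mg/kg intravenously or 5 mg/kg intragastrically. Blood concentrations followed over 24 h. Non-compartmental analysis; values as median ± SD. Bioavailability from oral versus intravenous exposure.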

Rattus norvegicus [3] = assay: VRT (0 to infinity) in Wistar rat at 1 mg/kg, iv administered as bolus dose measured up to 24 hrs post dose by HPLC-MS/MS analysis; type: ADME, organism-based; details: in vivo
Rattus norvegicus [4] = assay: VRT (0 to infinity) in Wistar rat at 5 mg/kg, po measured up to 24 hrs post dose by HPLC-MS/MS analysis; type: ADME, organism-based; details: in vivo
[5] = Tmax in Wistar rat at 1 mg/kg, iv administered as bolus dose measured up to 24 hrs post dose by HPLC-MS/MS analysis; type: ADME, organism-based; details: in vivo; in short: as §1
[6] = tested on: collagen-stimulated platelet aggregation; assay: Toxicity in guinea pig assessed as inhibition of collagen-stimulated platelet aggregation at 30 mg/kg, po pretreated for 2 hrs followed by collagen stimulation measured after 5 mins; type: organism-based, Cavia porcellus; details: in vivo
Platelet [7] = assay: Effect on ADP-stimulated platelet aggregation in human platelet-rich plasma up to 10 uM preincubated for 20 mins followed by ADP stimulation measured after 5 mins by aggregometric analysis; type: ADME, cell-based
In short: (§2)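 Human platelet-rich plasma stimulated with TRAP 15 µM, ADP 10 µM or collagen 5 µg/mL. ADP and collagen tests went up to 10 µM compound. Three separate experiments per agonist. Mean IC50 taken from IC50s of the independent experiments; values given as median ± SD.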

[8] = Cmax in Wistar rat at 1 mg/kg, iv administered as bolus dose measured up to 24 hrs post dose by HPLC-MS/MS analysis; type: ADME, organism-based; set-up: dose 1 mg/kg, route intravenous; details: in vivo; in short: as §1
[9] = tested on: ADP-stimulated platelet aggregation; assay: Toxicity in guinea pig assessed as inhibition of ADP-stimulated platelet aggregation at 10 mg/kg, po pretreated for 2 hrs followed by ADP stimulation measured after 5 mins; type: organism-based, Cavia porcellus; details: in vivo
Rattus norvegicus [10] = assay: AUMC (0 to infinity) in Wistar rat at 1 mg/kg, iv administered as bolus dose measured up to 24 hrs post dose by HPLC-MS/MS analysis; type: ADME, organism-based; details: in vivo; in short: as §1
Plasma [11] = assay: Drug metabolism in Wistar rat plasma assessed as [M2+O-2H] metabolite formation at 5 mg/kg, po administered as single dose measured at 3 hrs post dose by LC-HRMS analysis; type: ADME, organism-based; details: in vivo
In short: (§3)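 Rats dosed orally at 10 mg/kg or 5 mg/kg. Plasma taken at 3.0 h after dosing. Parent and metabolites detected by extracted ion chromatograms.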

[12] = MRT (0 to infinity) in Wistar rat at 1 mg/kg, iv administered as bolus dose measured up to 24 hrs post dose by HPLC-MS/MS analysis; type: ADME, organism-based; details: in vivo; in short: as §1
Cavia porcellus [13] = assay: In vivo antagonist activity at PAR1 in guinea pig assessed as inhibition of TRAP-stimulated platelet aggregation at 10 mg/kg, po pretreated for 2 hrs followed by TRAP stimulation measured after 5 mins; type: functional
[14] = Apparent clearance in Wistar rat at 1 mg/kg, iv administered as bolus dose measured up to 24 hrs post dose by HPLC-MS/MS analysis; type: ADME, organism-based; details: in vivo, read-out: CL(app) (converted); in short: as §1
[15] = tested on: collagen-stimulated platelet aggregation; assay: Toxicity in guinea pig assessed as inhibition of collagen-stimulated platelet aggregation at 10 mg/kg, po pretreated for 2 hrs followed by collagen stimulation measured after 5 mins; type: organism-based, Cavia porcellus; details: in vivo
[16] = Cmax in Wistar rat at 5 mg/kg, po measured up to 24 hrs post dose by HPLC-MS/MS analysis; type: ADME, organism-based; set-up: dose 5 mg/kg, route oral; details: in vivo; in short: as §1
[17] = target: T1, Proteinase-activated receptor 1 (Homo sapiens, UniProt P25116); assay: Antagonist activity at human PAR1 expressed in HEK293 cells co-expressing Galpha15 assessed as inhibition of haTRAP-induced calcium mobilization preincubated for 15 mins followed by haTRAP addition by calcium-4 dye based FLIPR assay; type: functional, cell-based
T1 sequence (P25116 whole entry): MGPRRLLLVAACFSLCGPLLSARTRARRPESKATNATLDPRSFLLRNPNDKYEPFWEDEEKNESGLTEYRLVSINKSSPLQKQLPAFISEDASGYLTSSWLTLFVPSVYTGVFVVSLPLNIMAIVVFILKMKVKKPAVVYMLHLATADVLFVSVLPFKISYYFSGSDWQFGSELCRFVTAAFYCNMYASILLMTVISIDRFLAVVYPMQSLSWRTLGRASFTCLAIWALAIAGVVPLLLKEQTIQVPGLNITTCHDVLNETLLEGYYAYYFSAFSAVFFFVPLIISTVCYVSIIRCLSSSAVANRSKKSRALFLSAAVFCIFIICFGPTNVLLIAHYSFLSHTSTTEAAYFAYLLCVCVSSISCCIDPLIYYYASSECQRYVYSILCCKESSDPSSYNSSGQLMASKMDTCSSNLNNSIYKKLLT

Rattus norvegicus [18] = assay: Toxicity in Wistar rat assessed as body weight at 5 mg/kg, po measured up to 24 hrs post dose; type: organism-based; details: in vivo
Cavia porcellus [19] = assay: In vivo antagonist activity at PAR1 in guinea pig assessed as inhibition of thrombin-stimulated platelet aggregation at 30 mg/kg, po pretreated for 2 hrs followed by thrombin stimulation measured after 5 mins; type: functional
[20] = Apparent volume of distribution in Wistar rat at 1 mg/kg, iv administered as bolus dose measured up to 24 hrs post dose by HPLC-MS/MS analysis; type: ADME, organism-based; details: in vivo, read-out: Vd(app); in short: as §1
Rattus norvegicus [21] = assay: Apparent volume of distribution in Wistar rat at 5 mg/kg, po measured up to 24 hrs post dose by HPLC-MS/MS analysis; type: ADME, organism-based; details: in vivo; in short: as §1
Rattus norvegicus [22] = assay: Toxicity in Wistar rat assessed as behavioral abnormalities at 5 mg/kg, po measured up to 24 hrs post dose; type: organism-based; details: in vivo
In short: (§4)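 Male Wistar rats given 1 mg/kg iv or 5 mg/kg intragastrically. Behaviour observed for abnormalities over the 24 h sampling period.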

Rattus norvegicus [23] = assay: Toxicity in Wistar rat assessed as behavioral abnormalities at 1 mg/kg, iv measured up to 24 hrs post dose; type: organism-based; details: in vivo; in short: as §4
[24] = Tmax in Wistar rat at 5 mg/kg, po measured up to 24 hrs post dose by HPLC-MS/MS analysis; type: ADME, organism-based; details: in vivo; in short: as §1
Platelet [25] = assay: Effect on collagen-stimulated platelet aggregation in human platelet-rich plasma up to 10 uM preincubated for 20 mins followed by collagen stimulation measured after 5 mins by aggregometric analysis; type: ADME, cell-based; in short: as §2
[26] = Apparent terminal half life in Wistar rat at 1 mg/kg, iv administered as bolus dose measured up to 24 hrs post dose by HPLC-MS/MS analysis; type: ADME, organism-based; details: in vivo, read-out: betat1/2(app) (converted); in short: as §1
[27] = Apparent terminal half life in Wistar rat at 5 mg/kg, po measured up to 24 hrs post dose by HPLC-MS/MS analysis; type: ADME, organism-based; details: in vivo, read-out: betat1/2(app) (converted); in short: as §1
Plasma [28] = assay: Drug metabolism in Wistar rat plasma assessed as [M2-2H] metabolite formation at 5 mg/kg, po administered as single dose measured at 3 hrs post dose by LC-HRMS analysis; type: ADME, organism-based; details: in vivo; in short: as §3

bioavailability [2]: 52.5% | VRT (Rattus norvegicus [3]): 7.6 ha2 | VRT (Rattus norvegicus [4]): 25 ha2 | Tmax [5]: 1.2 min | Cmax [8]: 1.73 µg/mL | AUMC (Rattus norvegicus [10]): 1.135 µg·h/mL | Drug metabolism (Plasma [11]): Metabolite_Detected | MRT inf [12]: 2 h | clearance [14]: 1.9 L/h/kg | Cmax [16]: 0.229 µg/mL | IC50 [17]: 1.1 µM | Vd [20]: 5.7 L/kg | Vd(app) (Rattus norvegicus [21]): 20 L/kg | Tmax [24]: 2.5 h | half-life [26]: 2 h | half-life [27]: 3.1 h | Drug metabolism (Plasma [28]): Metabolite_Detected
SMILES: CC1CC[C@@H]2C(C)(C)[C@H](O)CC[C@@]2(C)[C@@H]1/C=C/c1ccc(-c2cccc(F)c2)cn1 (single isomer, unassigned)
inhibition at 5 min [1]: 4.5% | inhibition at 5 min [6]: 6.8% | Activity (Platelet [7]): Non-Toxic | inhibition at 5 min [9]: 6.7% | inhibition in vivo at 10 mg/kg (Cavia porcellus [13]): 87.6% | inhibition at 5 min [15]: 5.5% | Activity (Rattus norvegicus [18]): 224 g | inhibition in vivo at 30 mg/kg (Cavia porcellus [19]): 99.8% | Activity (Rattus norvegicus [22]): Non-Toxic | Activity (Rattus norvegicus [23]): Non-Toxic | Activity (Platelet [25]): Non-Toxic
